Hit rate of the full screen: of about 330,000 compounds, about 220 (0.067%) were called active.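 The calls were made as follows: active = response, share of CD8 T cells binding vesicles, and their 90th percentile fluorescence all below set limits (cut at about 80% in these data, passing the limit was not always enough); inactive = the rest, inconclusive results apart.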 The sample as a whole holds a higher share of actives than the screen did.
test: modulators of CD8 T cell-vesicle binding, primary screen, mouse 2C CD8+ T cells, flow cytometry (AID 2052); conditions: 2C CD8+ T cell-vesicle binding, at 7 µM, stronger effect = lower value; double positive events: measured here: CD8+ vesicle-bound cell fraction;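 as to double positive events: binding gate set so that unloaded-vesicle control wells show 10% double positive cells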;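 as to response (vesicle binding): values below 100% mean blocked vesicle binding to the CD8+ T cells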
In short: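 material = purified 2C TCR transgenic mouse naive CD8+ T cells | controls = Unloaded micro-vesicles (low), QL9 vesicles with 0.7% DMSO (high) | detection = cytometric PE anti-B7-1 and Alexa647 anti-CD8 signals after 1% paraformaldehyde fixation | incubation = binding step 1.5 h, 37 °C, antibody labelling 20 min, ice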

Row | Structure (SMILES) | double positive events [%] | response (vesicle binding)
1 | CCOC(=O)C1CCN(C(=O)C2(NC(=O)Nc3cccc(F)c3)CCCCC2)CC1 | 36.4 | 360% (inactive)
2 | Cc1ccc(Cl)c(OCC(=O)N(C)CC(=O)Nc2ccc(N3CCOCC3)cc2)c1 | 61.8 | 424% (inactive)
3 | O=C(NC1CCCC1)C(c1c(F)cccc1Cl)N(C(=O)c1csnn1)C1CC1 (centres undefined) | 17.4 | 421% (inactive)
4 | Cc1c(Br)c([N+](=O)[O-])nn1CC(=O)N1CCN(Cc2ccccc2)CC1 | 63 | 210% (inactive)
5 | Cc1ccc(N2CC(C(=O)NCCS(=O)(=O)N3CCN(c4ccccc4)CC3)CC2=O)cc1 (centres undefined) | 11 | 383% (inactive)
6 | O=C(COC(=O)Cc1c[nH]c2ccccc12)NCCc1ccccc1 | 19.5 | 241% (inactive)
7 | O=C(Nc1cccn(Cc2c(Cl)cccc2Cl)c1=O)c1ccc(Cl)cc1 | 24.7 | 379% (inactive)
8 | COc1ccc(CN(C)C(=S)Nc2ccc(Cl)cc2Cl)cc1 | 9.4 | 367% (inactive)
9 | CC1CCN(c2ccc(S(=O)(=O)Nc3cc(C(=O)O)cc(C(=O)O)c3)cc2[N+](=O)[O-])CC1 | 24.9 | 234% (inactive)
10 | O=C(CSc1nc2ccccc2c(=O)n1-c1ccccc1F)N1CCOCC1 | 37.3 | 244% (inactive)
11 | CN(C)N=Nc1ccc2nc[nH]c2c1 | 13.7 | 692% (inactive)
12 | COc1cccc(NC(=O)COc2cc(C)cc3oc(=O)cc(C)c23)c1 | 34.7 | 510% (inactive)
13 | COc1ccc(N2CC(C)Cn3c2nc2c3c(=O)n(Cc3ccccc3F)c(=O)n2C)c(OC)c1 (centres undefined) | 27.6 | 423% (inactive)
14 | Cc1ccc(OCC(=O)Nc2ccc(C(=O)O)cc2NC(=O)COc2ccc(C)c(C)c2)cc1C | 35.6 | 196% (inactive)
15 | OC(CNCc1ccc(Cl)c(Cl)c1)c1ccccc1 (centres undefined) | 58.3 | 66.1% (inactive)
16 | COc1ccccc1C(=O)Nc1ccnn1C1CCN(C(=O)C(C)(C)C)CC1 | 51.4 | 266% (inactive)
17 | O=C(CC1Oc2ccccc2NC1=O)NCCCN1CCN(Cc2ccccc2)CC1 (centres undefined) | 40.4 | 363% (inactive)
18 | CC1(C)C2CC=C(/C=N/NC(=O)C3CC3)C1C2 (centres undefined) | 55.1 | 548% (inactive)
19 | COc1ccc(/C=C2\N=C3CCCN3C2=O)cc1 | 16.6 | 231% (inactive)
20 | CC1(C)CC(=O)C=C(N2CCOCC2)C1 | 19.8 | 266% (inactive)
21 | COCc1cc(C)n(CC(=O)NCC2CCCO2)c(=O)c1C#N (centres undefined) | 19.7 | 237% (inactive)
22 | CC(=O)Nc1nc2c(s1)C(=O)NCC(C)(C)C2 | 50.4 | 439% (inactive)
23 | CCCc1c(C(=O)Nc2ccc(F)cc2)cnn1-c1ccccc1 | 19.3 | 479% (inactive)
24 | COC(=O)C1=CO[C@@H](O[C@@H]2O[C@H](CO)[C@@H](O)[C@H](O)[C@H]2O)C2C1C[C@H](O)[C@@H]2C (some centres undefined) | 33.1 | 220% (inactive)
25 | Cc1cc(C)c(NC(=O)CSc2nc3ccncc3[nH]2)c(C)c1 | 24.7 | 968% (inactive)
26 | CC(Oc1ccccc1)C(=O)Nc1c2c(nn1-c1ccccc1)CS(=O)C2 (centres undefined) | 7.9 | 237% (inactive)

Row | Structure (SMILES) | double positive events [%] | response (vesicle binding)
27 | CCCCOc1ccc(NC(=O)CSCC(=O)OCC)cc1 | 29.6 | 186% (inactive)
28 | COc1ccc(CCNC(=O)c2ccccc2OCc2ccccc2)cc1 | 12.3 | 205% (inactive)
29 | O=C1C=C(NCCNc2c(F)c(F)c(CO)c(F)c2F)CCC1 | 42.6 | 169% (inactive)
30 | Cc1nn(CCOc2ccc(Br)cc2)c(C)c1[N+](=O)[O-] | 61.8 | 447% (inactive)
31 | CN(C)S(=O)(=O)c1cccc(NC(=O)COc2ccc3ccccc3c2)c1 | 30.4 | 566% (inactive)
32 | Cc1cc(Cl)ccc1C(=O)C1CCCN(C(=O)CCN2CCCO2)C1 (centres undefined) | 23.8 | 257% (inactive)
33 | CC(NC(=S)Nc1ccccc1)C1COc2ccccc2O1 (centres undefined) | 63 | 843% (inactive)
34 | CCc1nnc(NC(=O)CSc2nc(SC)ns2)s1 | 35.8 | 236% (inactive)
35 | CC(C)(C)c1cc(P(=O)(c2ccccc2)c2ccccc2)ccc1O | 28.1 | 82.3% (inactive)
36 | O=C(NCc1ccc2c(c1)OCO2)c1ccc(Cl)s1 | 0 | 0% (active)
37 | Cc1cc(C)n(C(=O)c2ccc(C)c(S(=O)(=O)N3CCOCC3)c2)n1 | 54 | 212% (inactive)
38 | CC1(C)CC(CNCCC(c2ccc(F)cc2)c2ccco2)CCO1 (centres undefined) | 39.3 | 172% (inactive)
39 | C/C=C/c1ccc(OCC(=O)NNC(=O)CN(C)S(=O)(=O)c2ccc(C)cc2)c(OC)c1 | 47.4 | 180% (inactive)
40 | O=C(NCc1ccncc1)C1CCCN(S(=O)(=O)c2ccc(Br)cc2)C1 (centres undefined) | 50.3 | 342% (inactive)
41 | Cc1cccc(C(=O)N2CCCC(Nc3ccc(C(C)C)cc3)C2)n1 (centres undefined) | 11.9 | 567% (inactive)
42 | COc1ccc(N2CC(C(=O)N[C@@H](C)C(=O)N3CCCCC3)CC2=O)cc1 (some centres undefined) | 12.6 | 315% (inactive)
43 | OCC(CO)(CO)NCc1ccc(-c2ccccc2)cc1 | 35.7 | 0% (inactive)
44 | CC(/C=C/C1(O)C(C)CC(=O)CC1(C)C)OC1OC(CO)C(O)C(O)C1O (centres undefined) | 38.7 | 185% (inactive)
45 | Cc1ccccc1CN(c1ccc(C(=O)NCC2CCCO2)cc1)S(C)(=O)=O (centres undefined) | 4.3 | 168% (inactive)
46 | CCn1cc(C(=O)N2CC=C(c3ccccc3)CC2)c(=O)c2ccc(C)nc21 | 1.9 | 79.1% (inactive)
47 | NS(=O)(=O)c1cc(Cl)c(Cl)c(S(N)(=O)=O)c1 | 42.1 | 570% (inactive)
48 | Cc1ccccc1NC(=O)Nc1ccccc1N1CCCCC1 | 27.3 | 308% (inactive)
49 | CS(=O)(=O)N(CC(=O)Nc1ccc(F)cc1F)c1cccc([N+](=O)[O-])c1 | 31.4 | 763% (inactive)
50 | CC(=O)c1ccc(N2CCN(CC(=O)Nc3ccccc3N3CCOCC3)CC2)cc1 | 42.5 | 203% (inactive)
51 | C=CC[C@@H](CC(=O)N[C@@H](CO)Cc1ccccc1)C(=O)NCCOC(=O)[C@@H](CC=C)CC(=O)OC(C)(C)C | 13.7 | 321% (inactive)
52 | COc1ccc(C2c3[nH]c4ccccc4c3C[C@H]3C(=O)N(CC(C)C)CC(=O)N23)c(OC)c1 (some centres undefined) | 23.9 | 1350% (inactive)

— PubChem BioAssay AID2052 (NMMLSC, 2009)
